{"source": "ChEMBL document CHEMBL4406804", "about": "“Discovery of a Potent Steroidal Glucocorticoid Receptor Antagonist with Enhanced Selectivity against the Progesterone and Androgen Receptors (OP-3633)” (J Med Chem, 2019)", "key": {"[1]": {"target": "T1, Androgen receptor (Homo sapiens, UniProt P10275)", "T1 sequence (P10275 whole entry)": "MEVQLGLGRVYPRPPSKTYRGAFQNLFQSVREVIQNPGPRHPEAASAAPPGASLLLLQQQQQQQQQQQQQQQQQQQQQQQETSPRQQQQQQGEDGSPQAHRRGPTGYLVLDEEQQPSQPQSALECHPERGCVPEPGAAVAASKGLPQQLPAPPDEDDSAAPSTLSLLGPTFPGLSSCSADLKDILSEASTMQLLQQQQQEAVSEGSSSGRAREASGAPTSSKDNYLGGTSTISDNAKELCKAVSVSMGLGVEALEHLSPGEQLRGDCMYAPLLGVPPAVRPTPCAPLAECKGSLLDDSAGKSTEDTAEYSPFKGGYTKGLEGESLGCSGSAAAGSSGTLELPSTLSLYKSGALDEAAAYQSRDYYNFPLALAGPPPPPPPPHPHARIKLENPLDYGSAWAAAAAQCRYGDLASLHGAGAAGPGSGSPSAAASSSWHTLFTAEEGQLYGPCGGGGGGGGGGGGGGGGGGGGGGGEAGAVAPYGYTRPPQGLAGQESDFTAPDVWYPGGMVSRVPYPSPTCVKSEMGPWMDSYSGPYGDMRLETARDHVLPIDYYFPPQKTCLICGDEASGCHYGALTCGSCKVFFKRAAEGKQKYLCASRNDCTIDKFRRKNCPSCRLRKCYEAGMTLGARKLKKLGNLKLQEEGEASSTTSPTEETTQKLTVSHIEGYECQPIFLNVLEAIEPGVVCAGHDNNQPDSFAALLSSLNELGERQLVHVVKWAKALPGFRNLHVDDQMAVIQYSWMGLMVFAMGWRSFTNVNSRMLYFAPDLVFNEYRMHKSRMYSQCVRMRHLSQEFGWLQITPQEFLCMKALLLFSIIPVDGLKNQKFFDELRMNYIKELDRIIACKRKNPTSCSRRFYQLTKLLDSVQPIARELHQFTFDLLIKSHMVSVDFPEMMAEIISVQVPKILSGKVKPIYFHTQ", "test": "Antagonist activity at human androgen receptor in human LNCAP cells harboring firefly luciferase gene after 20 hrs by One-Glo luciferase reporter gene assay", "format": "cell-based", "summary_of_the_method": "(§1)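 Cell-based luciferase reporter assays for GR, AR and PR, run in agonist and antagonist modes. Potency and Emax are averages of at least two determinations, reported with SD.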"}, "[2]": {"target": "T2, Progesterone receptor (Homo sapiens) (UniProt P06401)", "T2 sequence (whole entry)": "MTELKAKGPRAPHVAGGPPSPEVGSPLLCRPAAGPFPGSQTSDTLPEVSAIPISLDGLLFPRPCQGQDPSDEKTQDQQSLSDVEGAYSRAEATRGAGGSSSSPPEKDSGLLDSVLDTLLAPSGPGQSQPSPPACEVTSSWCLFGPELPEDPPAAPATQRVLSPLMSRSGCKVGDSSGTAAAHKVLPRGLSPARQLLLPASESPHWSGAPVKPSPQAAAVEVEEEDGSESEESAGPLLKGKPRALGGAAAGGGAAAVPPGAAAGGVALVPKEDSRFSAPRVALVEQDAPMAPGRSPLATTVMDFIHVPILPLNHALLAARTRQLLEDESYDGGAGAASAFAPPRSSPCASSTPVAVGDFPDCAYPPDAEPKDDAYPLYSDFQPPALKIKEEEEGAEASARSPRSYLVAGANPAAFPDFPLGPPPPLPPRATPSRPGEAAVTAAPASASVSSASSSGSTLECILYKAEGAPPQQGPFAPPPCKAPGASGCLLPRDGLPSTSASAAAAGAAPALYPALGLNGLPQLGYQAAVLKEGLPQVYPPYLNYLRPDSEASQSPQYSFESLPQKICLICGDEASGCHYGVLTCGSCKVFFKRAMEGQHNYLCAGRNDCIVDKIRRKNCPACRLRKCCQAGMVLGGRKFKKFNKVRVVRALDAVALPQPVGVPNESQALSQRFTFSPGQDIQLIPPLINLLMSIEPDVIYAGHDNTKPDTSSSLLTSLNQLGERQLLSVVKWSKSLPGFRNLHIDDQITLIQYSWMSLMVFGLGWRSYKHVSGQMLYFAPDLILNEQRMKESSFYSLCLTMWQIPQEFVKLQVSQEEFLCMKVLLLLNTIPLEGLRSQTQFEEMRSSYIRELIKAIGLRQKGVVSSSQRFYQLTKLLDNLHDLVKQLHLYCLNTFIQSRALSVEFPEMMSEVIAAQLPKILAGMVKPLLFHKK", "test": "Agonist activity at human progesterone receptor expressed in CHO-K1 cells harboring firefly luciferase gene after 20 hrs by One-Glo luciferase reporter gene assay", "format": "cell-based", "summary_of_the_method": "as §1"}, "[3]": {"target": "T3, CYP2C8 (Homo sapiens, UniProt P10632)", "T3 sequence (P10632 whole entry)": "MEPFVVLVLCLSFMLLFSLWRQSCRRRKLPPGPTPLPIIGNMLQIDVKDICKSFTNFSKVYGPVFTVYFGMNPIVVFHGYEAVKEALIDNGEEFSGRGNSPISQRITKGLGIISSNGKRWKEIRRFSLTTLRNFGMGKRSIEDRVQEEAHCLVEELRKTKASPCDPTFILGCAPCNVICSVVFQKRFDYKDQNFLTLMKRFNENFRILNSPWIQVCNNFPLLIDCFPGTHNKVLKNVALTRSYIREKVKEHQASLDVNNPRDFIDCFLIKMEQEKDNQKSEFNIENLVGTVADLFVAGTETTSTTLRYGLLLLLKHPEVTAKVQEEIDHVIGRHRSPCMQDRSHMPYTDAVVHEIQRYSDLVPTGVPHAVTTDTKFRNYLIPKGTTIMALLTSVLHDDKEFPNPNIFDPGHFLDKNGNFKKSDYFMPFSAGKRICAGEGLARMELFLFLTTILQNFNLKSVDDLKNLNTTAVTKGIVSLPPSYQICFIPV", "test": "Inhibition of CYP2C8 (unknown origin) at 10 uM using paclitaxel as substrate relative to control", "format": "ADME", "conditions": "probe paclitaxel"}, "[4]": {"test": "Cmax in rat at 5 mg/kg, po", "format": "ADME, organism-based", "parameters": "dose 5 mg/kg, route oral", "conditions": "in vivo", "summary_of_the_method": "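Rat PK study. The iv dose of 0.5 mg/kg was given in 10% DMSO, 70% PEG 400 and 20% water. The oral dose of 5 mg/kg was given in 5% DMSO / 95% of 0.2% Tween 80 in 0.25% CMC, adjusted to pH 4 for one compound. Read-outs were CL, Vss, iv t1/2, F, Cmax and AUC.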"}}, "note": "Active and inactive are the calls of the source. The calls are words filed in the database; no cut-off is given here.", "data": [{"smiles": "CC#C[C@]1(O)CC[C@H]2[C@@H]3CCC4=CC(=O)CC[C@]4(C)[C@H]3[C@@H](c3ccc(N(C)C)cc3)C[C@@]21C", "values": [{"measurement": "IC50", "setting": "[1]", "value": 912, "unit": "nM"}, {"measurement": "agonist activity", "setting": "[2]", "value": "inactive"}, {"measurement": "inhibition at 10 µM", "setting": "[3]", "value": 58, "unit": "%"}, {"measurement": "Cmax", "setting": "[4]", "value": 518, "unit": "ng/mL"}]}]}
